Measurements published in ChEMBL document CHEMBL4613270, “Structure-Activity Relationship Study Enables the Discovery of a Novel Berberine Analogue as the RXRα Activator to Inhibit Colon Cancer” (J Med Chem, 2020).
pIC50: −log10 of the molar value. Activity calls are given as the source filed them. No cut-off for these calls is given here.

How the values were obtained:
[1] = molecular target: T1, Retinoic acid receptor RXR-alpha (Homo sapiens) (UniProt P19793); test: In-vivo activation of RXRalpha in BALB/c mouse xenografted with human KM12C cells assessed as effect on Ki67 protein expression at 100 mg/kg, ig dosed daily for 15 days by immunohistochemistry analysis; assay type: functional, organism-based
T1 sequence (whole entry): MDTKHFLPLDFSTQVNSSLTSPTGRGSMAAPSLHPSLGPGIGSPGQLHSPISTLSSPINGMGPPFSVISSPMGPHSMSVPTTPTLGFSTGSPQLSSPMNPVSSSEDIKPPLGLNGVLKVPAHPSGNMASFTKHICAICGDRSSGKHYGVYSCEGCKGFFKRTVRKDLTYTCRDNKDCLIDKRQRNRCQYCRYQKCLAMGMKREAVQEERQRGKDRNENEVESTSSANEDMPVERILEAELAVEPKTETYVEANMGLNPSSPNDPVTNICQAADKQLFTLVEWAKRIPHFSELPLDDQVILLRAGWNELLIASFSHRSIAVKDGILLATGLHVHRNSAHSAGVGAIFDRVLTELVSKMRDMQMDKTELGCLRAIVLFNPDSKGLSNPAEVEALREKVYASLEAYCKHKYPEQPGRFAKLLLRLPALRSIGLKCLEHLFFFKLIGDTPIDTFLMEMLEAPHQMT

SW-620 = test: Inhibition of cell proliferation of human SW620 cells incubated for 15 hrs by MTT assay; assay type: functional, cell-based; conditions: SW-620, 15 h
Procedure, shortened: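 Cells plated at 1×10⁴ per well, incubated overnight at 37 °C, then exposed to a concentration series for 15 h. MTT (5 mg/mL stock) added for 4 h at 37 °C. Formazan dissolved in DMSO and absorbance read at 570 nm. IC50 derived from the dose-response curve.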

[2] = molecular target: T1, Retinoic acid receptor RXR-alpha (Homo sapiens); test: Activation of RXRalpha LBD (unknown origin) expressed in human KM12C cells at 50 uM incubated for 15 hrs by luciferase reporter gene assay; assay type: cell-based
Procedure, shortened: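 KM12C co-transfected with pG5luc and pBIND-RXRα-LBD (Gal4-fusion one-hybrid); 20 h post-transfection treated 15 h with 50 μM compound; dual-luciferase read-out (firefly/Renilla) after passive lysis at 4 °C, 1 h; basal activity normalized to 1.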

[3] = molecular target: T1, Retinoic acid receptor RXR-alpha (Homo sapiens); test: Activation of RXRalpha in human KM12C cells assessed as reduction in Cdc2 protein expression at 25 to 50 uM incubated for 15 hrs by Western blot analysis; assay type: cell-based
[4] = Toxicity in BALB/c mouse xenografted with human KM12C cells assessed as effect on biochemical parameter by measuring urea […] level at 100 mg/kg, ig dosed daily for 15 days by automatic chemistry analyzer based analysis (reference value: 8.21 +/- 0.26 mmol/L); assay type: organism-based; conditions: in vivo, po, 360 h
[5] = molecular target: T1, Retinoic acid receptor RXR-alpha (Homo sapiens); test: In-vivo activation of RXRalpha in BALB/c mouse xenografted with human KM12C cells assessed as increase in p21 (WAF1/CIP) protein expression at 100 mg/kg, ig dosed daily for 15 days by Western blot analysis; assay type: functional, organism-based
[6] = molecular target: T1, Retinoic acid receptor RXR-alpha (Homo sapiens); test: Activation of RXRalpha in human KM12C cells assessed as reduction in c-Myc protein expression at 25 to 50 uM incubated for 15 hrs by Western blot analysis; assay type: cell-based
[7] = Toxicity in BALB/c mouse xenografted with human KM12C cells assessed as effect on biochemical parameter by measuring triglyceride level at 100 mg/kg, ig dosed daily for 15 days by automatic chemistry analyzer based analysis (reference value: 0.96 +/- 0.056 mmol/L); assay type: organism-based; conditions: in vivo, po, 360 h
[8] = Half life in Sprague-Dawley rat at 100 mg/kg, ig measured after 0.083 to 36 hrs by LC-MS/MS analysis; assay type: ADME, organism-based; conditions: in vivo, po
Procedure, shortened: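 SD rats (200 ± 20 g) randomized to three groups; single intragastric dose of 100 mg/kg or vehicle (0.5% CMC-Na). Tail-vein blood (0.5 mL) drawn at 0.083, 0.25, 0.5, 1, 2, 4, 8, 12, 24 and 36 h. Plasma separated by centrifugation at 2000 rpm for 10 min, frozen at -80 °C, then quantified by LC-MS/MS.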

[9] = molecular target: T1, Retinoic acid receptor RXR-alpha (Homo sapiens); test: Activation of RXRalpha (unknown origin) expressed in human HCT116 cells co-expressing beta-catenin and c-Cbl assessed as induction of beta-caten interaction with c-Cbl at 30 to 60 uM incubated for 15 hrs by mammalian two-hybrid assay; assay type: cell-based; conditions: HCT-116
Procedure, shortened: (§1)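 Mammalian two-hybrid: cells co-transfected by lipofection with pBIND-β-catenin/S33Y plus pACT-RXRα (RXRα–β-catenin) or pACT-c-Cbl (β-catenin–c-Cbl); 20 h after transfection, compound added for 15 h; cells lysed in passive lysis buffer, 4 °C, 1 h; firefly and Renilla luciferase read by dual-luciferase kit.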

[10] = molecular target: T1, Retinoic acid receptor RXR-alpha (Homo sapiens); test: In-vivo activation of RXRalpha in BALB/c mouse xenografted with human KM12C cells assessed as reduction in Cdc2 mRNA expression at 100 mg/kg, ig dosed daily for 15 days by real-time PCR analysis; assay type: functional, organism-based
Procedure, shortened: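 KM12C cells (1×10^6 per mouse in 100 μL HBSS) injected subcutaneously into both flanks of nude mice; after seven days, randomized to three groups, dosed intragastrically once daily for 15 days with vehicle (CMC-Na) or 100 mg/kg compound; mice euthanized and tumors removed for analysis.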

[11] = Toxicity in BALB/c mouse xenografted with human KM12C cells assessed as effect on biochemical parameter by measuring ALT level at 100 mg/kg, ig dosed daily for 15 days by automatic chemistry analyzer based analysis (reference value: 24.18 +/- 0.77 U/L); assay type: organism-based; conditions: in vivo, po, 360 h
[12] = molecular target: T1, Retinoic acid receptor RXR-alpha (Homo sapiens); test: Activation of RXRalpha in human HCT116 cells assessed as […] crease in p21 (WAF1/CIP1) mRNA expression at 30 to 60 uM incubated for 15 hrs by real-time PCR analysis; assay type: cell-based; conditions: HCT-116
[13] = molecular target: T1, Retinoic acid receptor RXR-alpha (Homo sapiens); test: Activation of RXRalpha in human HCT116 cells assessed as reduction in c-Myc mRNA expression at 30 to 60 uM incubated for 15 hrs by real-time PCR analysis; assay type: cell-based; conditions: HCT-116
[14] = Toxicity in BALB/c mouse xenografted with human KM12C cells assessed as effect on biochemical parameter by measuring creatinine level at 100 mg/kg, ig dosed daily for 15 days by automatic chemistry analyzer based analysis (reference value: 27.02 +/- 1.22 umol/L); assay type: organism-based; conditions: in vivo, po, 360 h
[15] = molecular target: T1, Retinoic acid receptor RXR-alpha (Homo sapiens); test: Induction of conformational changes in His-tagged RXRalpha LBD (unknown origin) expressed in Escherichia coli strain BL21 (DE3) at 5 uM by circular dichroism spectroscopic assay
Procedure, shortened: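 His-RXRα-LBD expressed in E. coli BL21(DE3) (0.1 mM IPTG, 16 °C, 16 h), Ni-NTA purified, diluted to 1 µM in 0.01 M phosphate buffer; compound 5 µM (0.01% DMSO). CD spectra recorded 180-260 nm at 25 °C, 0.1 cm path, 1 nm bandwidth, 20 nm/min, 5 min after compound addition.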

[16] = molecular target: T1, Retinoic acid receptor RXR-alpha (Homo sapiens); test: Activation of RXRalpha (unknown origin) expressed in human HCT116 cells co-expressing beta-catenin assessed as induction of RXRalpha interaction with beta-catenin at 30 to 60 uM incubated for 15 hrs by mammalian two-hybrid assay; assay type: cell-based; conditions: HCT-116; procedure, shortened: as §1
[17] = molecular target: T1, Retinoic acid receptor RXR-alpha (Homo sapiens); test: Activation of RXRalpha in human HCT116 cells assessed as induction of beta-catenin protein degradation at 30 to 60 uM incubated for 15 hrs by Western blot analysis; assay type: cell-based; conditions: HCT-116

SMILES | Activity [1] | pIC50 (SW-620) | Activity [2] | Activity [3] | Activity [4] [mmol/L] | Activity [5] | Activity [6] | Activity [7] [mmol/L] | half-life [8] [h] | Activity [9] | Activity [10] | Activity [11] [U/L] | Activity [12] | Activity [13] | Activity [14] [µmol/L] | Activity [15] | Activity [16] | Activity [17]
COc1ccc2cc3[n+](cc2c1OC)CCc1cc2c(cc1-3)OCO2.[Cl-] [BERBERINE CHLORIDE] | Active | 3.90 | Active | Active | 8.08 | Active | Active | 0.77 | 29 | Active | Active | 27.9 | Active | Active | 24.36 | Active | Active | Active
COc1ccc2c(c1)CC[n+]1cc3c(OC)cccc3cc1-2.[Cl-] | Active | 4.44 | Active | Active | 8.39 | Active | Active | 0.74 | 11.6 | Active | Active | 27.2 | Active | Active | 28.95 | Active | Active | Active
